By MIC50 is commonly meant the lowest concentration that inhibits either 50% of growth or 50% of the strains tested, depending on the study.

This note sets out measurements from ChEMBL document CHEMBL1921697, “Antifungal activity of 2α,3β-functionalized steroids stereoselectively increases with the addition of oligosaccharides” (Bioorg Med Chem Lett, 2011).

For one data set, the system named is Candida albicans. Kind of data set: Antifungal activity against Candida albicans ATCC 10231 assessed as growth inhibition after 48 hrs by broth microdilution relative to control. It is filed as functional. The gist of the method:
(§1)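 Broth microdilution against yeast; incubation at 35 °C for 48 h. Growth read by visual turbidity versus antifungal-free control wells and by absorbance at 530 nm. MIC₅₀ taken as the lowest level giving a prominent visual decrease in turbidity plus >50% growth reduction versus no-antifungal controls. Values in µg/mL; partial inhibition (e.g. 25%) noted where below threshold.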
For orientation: In broth dilution the organism is exposed to a series of concentrations in liquid medium.

The test system of data set [1] is Nakaseomyces glabratus. Put plainly: Antifungal activity against Candida glabrata ATCC 48435 assessed as growth inhibition after 48 hrs by broth microdilution relative to control. Format: functional. The gist of the method: as §1
The subject of data set [2] is Cryptococcus neoformans. Put plainly: Antifungal activity against Cryptococcus neoformans ATCC 36556 assessed as growth inhibition after 48 hrs by broth microdilution relative to control. Format: functional. The gist of the method: as §1
For data set [3], the system named is Cryptococcus neoformans. Kind of data set: Antifungal activity against Cryptococcus neoformans ATCC 36556 after 48 hrs by broth microdilution technique. It is filed as functional. The conditions noted are these: ATCC 36556, 48 h. The gist of the method: as §1
Data set [4] has as its system Nakaseomyces glabratus. Kind of data set: Antifungal activity against Candida glabrata ATCC 48435 after 48 hrs by broth microdilution technique. Format: functional. The conditions noted are these: ATCC 48435, 48 h. The gist of the method:
as §1

The next data set concerns Vero. Put plainly: Cytotoxicity against african green monkey Vero cells after 24 hrs by MTT assay. Conditions: chlorocebus sabaeus. Format: cell-based. The gist of the method:
(§2)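 Tetrazolium (MTT-type) proliferation assay on noncancerous Vero and rabbit skin cells. Compounds diluted in media to 200, 100, 50 and 25 µg/ml; 24 h exposure at 37 °C, 5% CO₂. Dye added for 1–4 h, then stop solution 1 h at room temperature; formazan read at 570 nm. Viability given as % of 1% DMSO no-drug wells; saponin as cell-death control; triplicate, mean ± SD.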

Data set [5] can be described thus: Cytotoxicity against Sylvilagus floridanus CCL68 cells after 24 hrs by MTT assay. Format: cell-based. The gist of the method:
as §2
(In general: Formazan colour is commonly taken as a measure of viable cells.)

Values after ≈ are worked out from the molar mass of the structure shown.

Turning to `C[C@@H]1CC[C@]2(C[C@H]3C[C@H]4[C@@H]5CC[C@H]6C[C@@H](O[C@@H]7O[C@H](CO)[C@@H](O)[C@H](O)[C@H]7O)[C@H](O)C[C@]6(C)[C@H]5CC[C@]4(C)[C@H]3[C@@H]2C)OC1`, the “growth inhibition (GI)” value in the data set on Candida albicans, in the data set on Nakaseomyces glabratus [1] and in the data set on Cryptococcus neoformans [2] was less than 50% in each case.
For `CC(C)CCC[C@@H](C)[C@H]1CC[C@H]2[C@@H]3CC[C@H]4C[C@@H](O)[C@H](O)C[C@]4(C)[C@H]3CC[C@]12C`, the “growth inhibition (GI)” value with Candida albicans is reported as less than 50%; in the data set with Nakaseomyces glabratus [1], less than 50%; with Cryptococcus neoformans [2], 25%. Further, in the data set with Cryptococcus neoformans [3], the MIC50 came out at 32 µg/mL (≈ 79.1 µM).
Turning to `CC(C)CCC[C@@H](C)[C@H]1CC[C@H]2[C@@H]3CC[C@H]4C[C@@H](O[C@H]5O[C@H](CO)[C@@H](O[C@H]6O[C@H](CO)[C@@H](O)[C@H](O)[C@H]6O)[C@H](O)[C@H]5O)CC[C@]4(C)[C@H]3CC[C@]12C`, the “growth inhibition (GI)” value in the data set on Candida albicans, with Nakaseomyces glabratus [1] and in the data set with Cryptococcus neoformans [2] was less than 50% in each case.
In the case of `CC(C)CCC[C@@H](C)[C@H]1CC[C@H]2[C@@H]3CC[C@H]4C[C@@H](O[C@@H]5O[C@H](CO)[C@@H](O[C@@H]6O[C@H](CO)[C@@H](O)[C@H](O)[C@H]6O)[C@H](O)[C@H]5O)CC[C@]4(C)[C@H]3CC[C@]12C`, the “growth inhibition (GI)” value in the data set with Candida albicans is recorded as less than 50%. For the same compound, the MIC50 against Nakaseomyces glabratus [4] and against Cryptococcus neoformans [3] was more than 125 µg/mL throughout.
`CC(C)CCC[C@@H](C)[C@H]1CC[C@H]2[C@@H]3CC[C@H]4C[C@@H](O[C@H]5O[C@H](CO)[C@@H](O)[C@H](O)[C@H]5O)[C@H](O)C[C@]4(C)[C@H]3CC[C@]12C`: the “growth inhibition (GI)” value in the data set with Candida albicans, in the data set with Nakaseomyces glabratus [1] and in the data set with Cryptococcus neoformans [2] was less than 50% each time.
As to `CC(C)CCC[C@@H](C)[C@H]1CC[C@H]2[C@@H]3CC[C@H]4C[C@@H](O[C@H]5O[C@H](CO)[C@@H](O[C@H]6O[C@H](CO)[C@@H](O)[C@H](O)[C@H]6O)[C@H](O)[C@H]5O)[C@H](O)C[C@]4(C)[C@H]3CC[C@]12C`, the “growth inhibition (GI)” value with Candida albicans, with Nakaseomyces glabratus [1] and in the data set with Cryptococcus neoformans [2] was less than 50% throughout.
For the compound `CC(C)CCC[C@@H](C)[C@H]1CC[C@H]2[C@@H]3CC[C@H]4C[C@@H](O)CC[C@]4(C)[C@H]3CC[C@]12C`, the “growth inhibition (GI)” value in the data set with Candida albicans, with Nakaseomyces glabratus [1] and with Cryptococcus neoformans [2] was less than 50% in each case.
`CC(C)CCC[C@@H](C)[C@H]1CC[C@H]2[C@@H]3CC[C@H]4C[C@@H](O[C@@H]5O[C@H](CO)[C@@H](O)[C@H](O)[C@H]5O)CC[C@]4(C)[C@H]3CC[C@]12C`: the “growth inhibition (GI)” value with Candida albicans, in the data set with Nakaseomyces glabratus [1] and in the data set with Cryptococcus neoformans [2] was less than 50% throughout.
Take `CC(C)CCC[C@@H](C)[C@H]1CC[C@H]2[C@@H]3CC[C@H]4C[C@@H](O[C@@H]5O[C@H](CO)[C@@H](O)[C@H](O)[C@H]5O)[C@H](O)C[C@]4(C)[C@H]3CC[C@]12C`: the “growth inhibition (GI)” value in the data set with Candida albicans, in the data set with Nakaseomyces glabratus [1] and in the data set on Cryptococcus neoformans [2] was less than 50% each time.
In the case of `C[C@@H]1CC[C@]2(C[C@H]3C[C@H]4[C@@H]5CC[C@H]6C[C@@H](O[C@H]7O[C@H](CO)[C@@H](O[C@H]8O[C@H](CO)[C@@H](O)[C@H](O)[C@H]8O)[C@H](O)[C@H]7O)[C@H](O)C[C@]6(C)[C@H]5CC[C@]4(C)[C@H]3[C@@H]2C)OC1`, the “growth inhibition (GI)” value in the data set on Candida albicans, with Nakaseomyces glabratus [1] and in the data set with Cryptococcus neoformans [2] was less than 50% each time.
`CC(C)CCC[C@@H](C)[C@H]1CC[C@H]2[C@@H]3CC[C@H]4C[C@@H](O[C@@H]5O[C@H](CO)[C@@H](O[C@H]6O[C@H](CO)[C@@H](O)[C@H](O)[C@H]6O)[C@H](O)[C@H]5O)[C@H](O)C[C@]4(C)[C@H]3CC[C@]12C`: the “growth inhibition (GI)” value in the data set with Candida albicans and with Nakaseomyces glabratus [1] was less than 50% throughout. This compound displayed an MIC50 in the data set with Cryptococcus neoformans [3] of 32 µg/mL (≈ 43.9 µM).
`CC(C)CCC[C@@H](C)[C@H]1CC[C@H]2[C@@H]3CC[C@H]4C[C@@H](O[C@H]5O[C@H](CO)[C@@H](O)[C@H](O)[C@H]5O)CC[C@]4(C)[C@H]3CC[C@]12C`: the “growth inhibition (GI)” value in the data set with Candida albicans, in the data set on Nakaseomyces glabratus [1] and in the data set on Cryptococcus neoformans [2] was less than 50% in each case.
`C[C@@H]1CC[C@@]2(OC1)O[C@H]1C[C@H]3[C@@H]4CC[C@H]5C[C@@H](O[C@H]6O[C@H](CO)[C@@H](O)[C@H](O)[C@H]6O)[C@H](O)C[C@]5(C)[C@H]4CC[C@]3(C)[C@H]1[C@@H]2C`: the “growth inhibition (GI)” value in the data set with Candida albicans, with Nakaseomyces glabratus [1] and in the data set on Cryptococcus neoformans [2] was less than 50% throughout.
For `C[C@@H]1CC[C@]2(C[C@H]3C[C@H]4[C@@H]5CC[C@H]6C[C@@H](O[C@@H]7O[C@H](CO)[C@@H](O[C@@H]8O[C@H](CO)[C@@H](O)[C@H](O)[C@H]8O)[C@H](O)[C@H]7O)[C@H](O)C[C@]6(C)[C@H]5CC[C@]4(C)[C@H]3[C@@H]2C)OC1`, the Activity result (in the data set on Vero; in data set [5]) was “Non-toxic” each time.
With `CC(C)CCC[C@@H](C)[C@H]1CC[C@H]2[C@@H]3CC[C@H]4C[C@@H](O[C@@H]5O[C@H](CO)[C@@H](O[C@H]6O[C@H](CO)[C@@H](O)[C@H](O)[C@H]6O)[C@H](O)[C@H]5O)CC[C@]4(C)[C@H]3CC[C@]12C`, the “growth inhibition (GI)” value in the data set with Candida albicans is reported as less than 50%. Moreover, the MIC50 in the data set on Nakaseomyces glabratus [4] and in the data set on Cryptococcus neoformans [3] was 4 µg/mL (≈ 5.61 µM) each time. Further, the Activity result (in the data set with Vero; in data set [5]) was “Non-toxic” throughout.
On to `CC(C)CCC[C@@H](C)[C@H]1CC[C@H]2[C@@H]3CC[C@H]4C[C@@H](O[C@@H]5O[C@H](CO)[C@@H](O[C@@H]6O[C@H](CO)[C@@H](O)[C@H](O)[C@H]6O)[C@H](O)[C@H]5O)[C@H](O)C[C@]4(C)[C@H]3CC[C@]12C`, for which the “growth inhibition (GI)” value in the data set on Candida albicans is less than 50%. Besides, the MIC50 came to 8 µg/mL (≈ 11 µM) against Nakaseomyces glabratus [4] and 4 µg/mL (≈ 5.49 µM) in the data set with Cryptococcus neoformans [3]. The Activity entry (in the data set with Vero; in data set [5]) was “Toxic” in each case.
